The results in this text go back to ChEMBL document CHEMBL1157034, “Synthesis of 1-benzyl-3-(5-hydroxymethyl-2-furyl)selenolo[3,2-c]pyrazole derivatives as new anticancer agents” (Eur J Med Chem, 2010).

In experiment [1] the test system is NCI-H226. The experiment is described as follows: Antitumor activity against human NCI-H226 cells after 48 hrs by MTT assay. The format is functional, cell-based. As to conditions: NCI-H226, 48 h. In a few lines:
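Cells grown at 37 °C in humidified 5% CO2, seeded at 1×10^4 cells/well, and allowed to attach for 24 h. They were then exposed to a range of concentrations for 48 h, washed with PBS, and given 1 mg/ml MTT for 2 h. Formazan was dissolved in DMSO and read at 570 nm.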

For experiment [2], the system named is ACHN. Kind of experiment: Antitumor activity against human ACHN cells after 48 hrs by MTT assay. The class given is functional, cell-based. Background: Tetrazolium dyes change colour on reduction, which living cells bring about.

The structures appear in SMILES notation.

For `OCc1ccc(-c2nn(Cc3ccccc3)c3ccccc23)o1`, the IC50 in experiment [1] stood at 25 µM; in experiment [2], 0.3 µM.

For orientation: IC50 means the point on the concentration scale where inhibition reaches its midpoint. Read a high IC50 as lower potency.
